Measured values taken from ChEMBL document CHEMBL1177846, “Benzylidene/2-chlorobenzylidene hydrazides: synthesis, antimicrobial activity, QSAR studies and antiviral evaluation” (Eur J Med Chem, 2010).
The source made the active and inactive calls. The rule behind the calls is not given here.

Tested on: Human alphaherpesvirus 2
Assay: Antiviral activity against Herpes simplex virus 2 G infected in human HEL cells assessed as inhibition of virus-induced cytopathic effect after 3 days by MTS assay
Type: functional, organism-based
Settings: strain G
Outline: (§1)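 Confluent cell monolayers were infected with 100 CCID50 of virus and allowed 2 h adsorption at 37 °C. Virus was then removed and serial compound dilutions were added. Cultures were incubated at 37 °C for 3 days, until CPE was complete in the untreated virus control. EC50 was the concentration giving 50% inhibition of virus-induced CPE, by visual score or by MTS formazan cell viability.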

SMILES	inhibition
CCCCCCCCCCCCCCCCCC(=O)N/N=C/c1ccccc1	inactive
O=C(N/N=C/c1ccccc1)c1cc([N+](=O)[O-])cc([N+](=O)[O-])c1	inactive
Cc1ccc(C(=O)N/N=C/c2ccccc2Cl)cc1	inactive
CCCCCCCCCCCC(=O)N/N=C/c1ccccc1	inactive
O=C(N/N=C/c1ccccc1Cl)c1cc([N+](=O)[O-])cc([N+](=O)[O-])c1	inactive

Tested on: Mammalian orthoreovirus 1
Assay: Antiviral activity against Reovirus 1 infected in african green monkey Vero cells assessed as inhibition of virus-induced cytopathic effect after 3 days by MTS assay
Type: functional, organism-based
Settings: not given
Outline: as §1

SMILES	inhibition
CCCCCCCCCCCCCCCCCC(=O)N/N=C/c1ccccc1	inactive
O=C(N/N=C/c1ccccc1)c1cc([N+](=O)[O-])cc([N+](=O)[O-])c1	inactive
Cc1ccc(C(=O)N/N=C/c2ccccc2Cl)cc1	inactive
CCCCCCCCCCCC(=O)N/N=C/c1ccccc1	inactive
O=C(N/N=C/c1ccccc1Cl)c1cc([N+](=O)[O-])cc([N+](=O)[O-])c1	inactive

Tested on: Staphylococcus aureus
Assay: Antibacterial activity against Staphylococcus aureus after 24 hrs by serial dilution method
Type: functional
Settings: not given

SMILES	MBC
CCCCCCCCCCCCCCCCCC(=O)N/N=C/c1ccccc1	0.129 uM/ml
O=C(N/N=C/c1ccccc1)c1cc([N+](=O)[O-])cc([N+](=O)[O-])c1	>0.159 uM/ml
Cc1ccc(C(=O)N/N=C/c2ccccc2Cl)cc1	0.045 uM/ml
CCCCCCCCCCCC(=O)N/N=C/c1ccccc1	>0.166 uM/ml
O=C(N/N=C/c1ccccc1Cl)c1cc([N+](=O)[O-])cc([N+](=O)[O-])c1	>0.13 uM/ml

Tested on: Human alphaherpesvirus 1
Assay: Antiviral activity against acyclovir-resistant […] kinase-deficient HSV1 KOS infected in human HEL cells assessed as inhibition of virus-induced cytopathic effect after 3 days by MTS assay
Type: functional, organism-based
Settings: not given
Outline: as §1

SMILES	inhibition
CCCCCCCCCCCCCCCCCC(=O)N/N=C/c1ccccc1	inactive
O=C(N/N=C/c1ccccc1)c1cc([N+](=O)[O-])cc([N+](=O)[O-])c1	inactive
Cc1ccc(C(=O)N/N=C/c2ccccc2Cl)cc1	inactive
CCCCCCCCCCCC(=O)N/N=C/c1ccccc1	inactive
O=C(N/N=C/c1ccccc1Cl)c1cc([N+](=O)[O-])cc([N+](=O)[O-])c1	inactive

Tested on: Felid alphaherpesvirus 1
Assay: Antiviral activity against Feline herpesvirus 1 infected in […] cells assessed as inhibition of virus-induced cytopathic effect after 3 days by MTS assay
Type: functional, organism-based
Settings: not given
Outline: as §1

SMILES	inhibition
CCCCCCCCCCCCCCCCCC(=O)N/N=C/c1ccccc1	inactive
O=C(N/N=C/c1ccccc1)c1cc([N+](=O)[O-])cc([N+](=O)[O-])c1	inactive
Cc1ccc(C(=O)N/N=C/c2ccccc2Cl)cc1	inactive
CCCCCCCCCCCC(=O)N/N=C/c1ccccc1	inactive
O=C(N/N=C/c1ccccc1Cl)c1cc([N+](=O)[O-])cc([N+](=O)[O-])c1	inactive

Tested on: Escherichia coli
Assay: Antibacterial activity against Escherichia coli after 24 hrs by serial dilution method
Type: functional
Settings: not given

SMILES	-logMIC	MBC
CCCCCCCCCCCCCCCCCC(=O)N/N=C/c1ccccc1	1.79	0.064 uM/ml
O=C(N/N=C/c1ccccc1)c1cc([N+](=O)[O-])cc([N+](=O)[O-])c1		>0.159 uM/ml
Cc1ccc(C(=O)N/N=C/c2ccccc2Cl)cc1		0.045 uM/ml
CCCCCCCCCCCC(=O)N/N=C/c1ccccc1		0.041 uM/ml
O=C(N/N=C/c1ccccc1Cl)c1cc([N+](=O)[O-])cc([N+](=O)[O-])c1		>0.13 uM/ml

Tested on: Vesicular stomatitis virus
Assay: Antiviral activity against VSV infected in human HEL cells assessed as inhibition of virus-induced cytopathic effect after 3 days by MTS assay
Type: functional, organism-based
Settings: not given
Outline: as §1

SMILES	inhibition
CCCCCCCCCCCCCCCCCC(=O)N/N=C/c1ccccc1	inactive
O=C(N/N=C/c1ccccc1)c1cc([N+](=O)[O-])cc([N+](=O)[O-])c1	inactive
Cc1ccc(C(=O)N/N=C/c2ccccc2Cl)cc1	inactive
CCCCCCCCCCCC(=O)N/N=C/c1ccccc1	inactive
O=C(N/N=C/c1ccccc1Cl)c1cc([N+](=O)[O-])cc([N+](=O)[O-])c1	inactive

Tested on: Punta Toro virus
Assay: Antiviral activity against Punta toro virus infected in african green monkey Vero cells assessed as inhibition of virus-induced cytopathic effect after 3 days by MTS assay
Type: functional, organism-based
Settings: not given
Outline: as §1

SMILES	inhibition
CCCCCCCCCCCCCCCCCC(=O)N/N=C/c1ccccc1	inactive
O=C(N/N=C/c1ccccc1)c1cc([N+](=O)[O-])cc([N+](=O)[O-])c1	inactive
Cc1ccc(C(=O)N/N=C/c2ccccc2Cl)cc1	inactive
CCCCCCCCCCCC(=O)N/N=C/c1ccccc1	inactive
O=C(N/N=C/c1ccccc1Cl)c1cc([N+](=O)[O-])cc([N+](=O)[O-])c1	inactive

Tested on: Influenza B virus
Assay: Antiviral activity against influenza B virus infected in MDCK cells assessed as inhibition of virus-induced cytopathic effect after 3 days by MTS assay
Type: functional, organism-based
Settings: not given
Outline: as §1

SMILES	inhibition
CCCCCCCCCCCCCCCCCC(=O)N/N=C/c1ccccc1	inactive
O=C(N/N=C/c1ccccc1)c1cc([N+](=O)[O-])cc([N+](=O)[O-])c1	inactive
Cc1ccc(C(=O)N/N=C/c2ccccc2Cl)cc1	inactive
CCCCCCCCCCCC(=O)N/N=C/c1ccccc1	inactive
O=C(N/N=C/c1ccccc1Cl)c1cc([N+](=O)[O-])cc([N+](=O)[O-])c1	inactive

Tested on: Human respirovirus 3
Assay: Antiviral activity against Parainfluenza 3 virus infected in african green monkey Vero cells assessed as inhibition of virus-induced cytopathic effect after 3 days by MTS assay
Type: functional, organism-based
Settings: not given
Outline: as §1

SMILES	inhibition
CCCCCCCCCCCCCCCCCC(=O)N/N=C/c1ccccc1	inactive
O=C(N/N=C/c1ccccc1)c1cc([N+](=O)[O-])cc([N+](=O)[O-])c1	inactive
Cc1ccc(C(=O)N/N=C/c2ccccc2Cl)cc1	inactive
CCCCCCCCCCCC(=O)N/N=C/c1ccccc1	inactive
O=C(N/N=C/c1ccccc1Cl)c1cc([N+](=O)[O-])cc([N+](=O)[O-])c1	inactive

Tested on: Bacillus subtilis
Assay: Antibacterial activity against Bacillus subtilis after 24 hrs by serial dilution method
Type: functional
Settings: not given

SMILES	-logMIC	MBC
CCCCCCCCCCCCCCCCCC(=O)N/N=C/c1ccccc1	1.49	<0.129 uM/ml
O=C(N/N=C/c1ccccc1)c1cc([N+](=O)[O-])cc([N+](=O)[O-])c1		0.159 uM/ml
Cc1ccc(C(=O)N/N=C/c2ccccc2Cl)cc1		0.183 uM/ml
CCCCCCCCCCCC(=O)N/N=C/c1ccccc1		>0.166 uM/ml
O=C(N/N=C/c1ccccc1Cl)c1cc([N+](=O)[O-])cc([N+](=O)[O-])c1		0.065 uM/ml

Tested on: Coxsackievirus B4
Assay: Antiviral activity against Coxsackie virus B4 infected in african green monkey Vero cells assessed as inhibition of virus-induced cytopathic effect after 3 days by MTS assay
Type: functional, organism-based
Settings: not given
Outline: as §1

SMILES	inhibition
CCCCCCCCCCCCCCCCCC(=O)N/N=C/c1ccccc1	inactive
O=C(N/N=C/c1ccccc1)c1cc([N+](=O)[O-])cc([N+](=O)[O-])c1	inactive
Cc1ccc(C(=O)N/N=C/c2ccccc2Cl)cc1	inactive
CCCCCCCCCCCC(=O)N/N=C/c1ccccc1	inactive
O=C(N/N=C/c1ccccc1Cl)c1cc([N+](=O)[O-])cc([N+](=O)[O-])c1	inactive

Tested on: Human alphaherpesvirus 1
Assay: Antiviral activity against Herpes simplex virus 1 KOS infected in human HEL cells assessed as inhibition of virus-induced cytopathic effect after 3 days by MTS assay
Type: functional, organism-based
Settings: not given
Outline: as §1

SMILES	inhibition
CCCCCCCCCCCCCCCCCC(=O)N/N=C/c1ccccc1	inactive
O=C(N/N=C/c1ccccc1)c1cc([N+](=O)[O-])cc([N+](=O)[O-])c1	inactive
Cc1ccc(C(=O)N/N=C/c2ccccc2Cl)cc1	inactive
CCCCCCCCCCCC(=O)N/N=C/c1ccccc1	inactive
O=C(N/N=C/c1ccccc1Cl)c1cc([N+](=O)[O-])cc([N+](=O)[O-])c1	inactive

Tested on: Candida albicans
Assay: Antifungal activity against Candida albicans after 48 hrs by serial dilution method
Type: functional
Settings: not given
Outline: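 Serial compound dilutions in Sabouraud dextrose broth (tube dilution), incubated 37 °C for 48 h. MIC was read as the lowest concentration with no growth.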

SMILES	-logMIC	MFC
CCCCCCCCCCCCCCCCCC(=O)N/N=C/c1ccccc1	2.09	<0.129 uM/ml
O=C(N/N=C/c1ccccc1)c1cc([N+](=O)[O-])cc([N+](=O)[O-])c1		0.159 uM/ml
Cc1ccc(C(=O)N/N=C/c2ccccc2Cl)cc1		>0.183 uM/ml
CCCCCCCCCCCC(=O)N/N=C/c1ccccc1		>0.166 uM/ml
O=C(N/N=C/c1ccccc1Cl)c1cc([N+](=O)[O-])cc([N+](=O)[O-])c1	2.05	>0.13 uM/ml

Tested on: Influenza A virus
Assay: Antiviral activity against influenza A virus H1N1 infected in MDCK cells assessed as inhibition of virus-induced cytopathic effect after 3 days by MTS assay
Type: functional, organism-based
Settings: not given
Outline: as §1

SMILES	inhibition
CCCCCCCCCCCCCCCCCC(=O)N/N=C/c1ccccc1	inactive
O=C(N/N=C/c1ccccc1)c1cc([N+](=O)[O-])cc([N+](=O)[O-])c1	inactive
Cc1ccc(C(=O)N/N=C/c2ccccc2Cl)cc1	inactive
CCCCCCCCCCCC(=O)N/N=C/c1ccccc1	inactive
O=C(N/N=C/c1ccccc1Cl)c1cc([N+](=O)[O-])cc([N+](=O)[O-])c1	inactive

Tested on: Influenza A virus
Assay: Antiviral activity against influenza A virus H3N2 infected in MDCK cells assessed as inhibition of virus-induced cytopathic effect after 3 days by MTS assay
Type: functional, organism-based
Settings: not given
Outline: as §1

SMILES	inhibition
CCCCCCCCCCCCCCCCCC(=O)N/N=C/c1ccccc1	inactive
O=C(N/N=C/c1ccccc1)c1cc([N+](=O)[O-])cc([N+](=O)[O-])c1	inactive
Cc1ccc(C(=O)N/N=C/c2ccccc2Cl)cc1	inactive
CCCCCCCCCCCC(=O)N/N=C/c1ccccc1	inactive
O=C(N/N=C/c1ccccc1Cl)c1cc([N+](=O)[O-])cc([N+](=O)[O-])c1	inactive

Tested on: Feline coronavirus
Assay: Antiviral activity against Feline caronavirus infected in […] cells assessed as inhibition of virus-induced cytopathic effect after 3 days by MTS assay
Type: functional, organism-based
Settings: not given
Outline: as §1

SMILES	inhibition
CCCCCCCCCCCCCCCCCC(=O)N/N=C/c1ccccc1	inactive
O=C(N/N=C/c1ccccc1)c1cc([N+](=O)[O-])cc([N+](=O)[O-])c1	inactive
Cc1ccc(C(=O)N/N=C/c2ccccc2Cl)cc1	inactive
CCCCCCCCCCCC(=O)N/N=C/c1ccccc1	inactive
O=C(N/N=C/c1ccccc1Cl)c1cc([N+](=O)[O-])cc([N+](=O)[O-])c1	inactive

Tested on: Aspergillus niger
Assay: Antifungal activity against Aspergillus niger after 7 days by serial dilution method
Type: functional
Settings: not given

SMILES	-logMIC	MFC
CCCCCCCCCCCCCCCCCC(=O)N/N=C/c1ccccc1	1.2	0.03 uM/ml
O=C(N/N=C/c1ccccc1)c1cc([N+](=O)[O-])cc([N+](=O)[O-])c1	1.7	0.079 uM/ml
Cc1ccc(C(=O)N/N=C/c2ccccc2Cl)cc1	1.61	0.183 uM/ml
CCCCCCCCCCCC(=O)N/N=C/c1ccccc1	1.21	>0.166 uM/ml
O=C(N/N=C/c1ccccc1Cl)c1cc([N+](=O)[O-])cc([N+](=O)[O-])c1	1.6	>0.13 uM/ml

Tested on: Vaccinia virus
Assay: Antiviral activity against Vaccinia virus infected in human HEL cells assessed as inhibition of virus-induced cytopathic effect after 3 days by MTS assay
Type: functional, organism-based
Settings: Orthopoxvirus vaccinia
Outline: as §1

SMILES	inhibition
CCCCCCCCCCCCCCCCCC(=O)N/N=C/c1ccccc1	inactive
O=C(N/N=C/c1ccccc1)c1cc([N+](=O)[O-])cc([N+](=O)[O-])c1	inactive
Cc1ccc(C(=O)N/N=C/c2ccccc2Cl)cc1	inactive
CCCCCCCCCCCC(=O)N/N=C/c1ccccc1	inactive
O=C(N/N=C/c1ccccc1Cl)c1cc([N+](=O)[O-])cc([N+](=O)[O-])c1	inactive

Tested on: Sindbis virus
Assay: Antiviral activity against Simbidis virus infected in african green monkey Vero cells assessed as inhibition of virus-induced cytopathic effect after 3 days by MTS assay
Type: functional, organism-based
Settings: not given
Outline: as §1

SMILES	inhibition
CCCCCCCCCCCCCCCCCC(=O)N/N=C/c1ccccc1	inactive
O=C(N/N=C/c1ccccc1)c1cc([N+](=O)[O-])cc([N+](=O)[O-])c1	inactive
Cc1ccc(C(=O)N/N=C/c2ccccc2Cl)cc1	inactive
CCCCCCCCCCCC(=O)N/N=C/c1ccccc1	inactive
O=C(N/N=C/c1ccccc1Cl)c1cc([N+](=O)[O-])cc([N+](=O)[O-])c1	inactive
